Peptide text beside a SMILES is read from it. * marks the point of attachment. OBn = c1ccc(CO*)cc1
Tests used:
[1] = tested on: H22; assay: Antiproliferative activity against mouse H22 cells after 48 hrs by MTT assay; format: functional, cell-based; conditions: H22, 48 h
[2] = tested on: Mus musculus; assay: Toxicity in ICR mouse xenografted with mouse S180 cells assessed as effect on brain weight at 2 umol/kg; format: organism-based, CCRF S-180; conditions: in vivo
[3] = tested on: CCRF S-180; assay: Antitumor activity against mouse S180 cells xenografted in ICR mouse assessed as tumor growth inhibition at 0.089 umol/kg, ip qd administered 1 day after tumor inoculation for 7 days; format: functional; conditions: CCRF S-180, ip, read-out: GI
Procedure, shortened: (§1)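 Male ICR mice 10–12 weeks; S180 from ascites serially transplanted weekly; 1×10^7 viable cells in 0.2 ml NS implanted s.c. at right oxter; 24 h later randomized (10 per group); daily i.p. 8.9, 0.89 or 0.089 µmol/kg/day in 0.2 ml NS, 7 days; NS and cytarabine controls; sacrificed 24 h after last dose; inhibition % = [1−(Tw/Cw)]×100.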

[4] = tested on: CCRF S-180; assay: Antitumor activity against mouse S180 cells xenografted in ICR mouse assessed as tumor growth inhibition at 8.9 umol/kg, ip administered 1 day after tumor inoculation qd for 7 days; format: functional; conditions: CCRF S-180, ip, read-out: GI; procedure, shortened: as §1
[5] = tested on: CCRF S-180; assay: Antitumor activity against mouse S180 cells xenografted in ICR mouse assessed as tumor growth inhibition at 0.89 umol/kg, ip administered 1 day after tumor inoculation qd for 7 days; format: functional; conditions: CCRF S-180, ip, read-out: GI; procedure, shortened: as §1
[6] = tested on: B16; assay: Antiproliferative activity against mouse B16 cells after 48 hrs by MTT assay; format: functional, cell-based; conditions: B16, 48 h
[7] = tested on: Mus musculus; assay: Toxicity in ICR mouse xenografted with mouse S180 cells assessed as increase in spleen index at 2 umol/kg; format: organism-based, CCRF S-180; conditions: in vivo
[8] = tested on: Mus musculus; assay: Toxicity in ICR mouse xenografted with mouse S180 cells assessed as increase in body weight at 2 umol/kg; format: organism-based, CCRF S-180; conditions: in vivo
[9] = tested on: K562; assay: Antiproliferative activity against human K562 cells after 48 hrs by MTT assay; format: functional, cell-based; conditions: K562, 48 h
[10] = tested on: Mus musculus; assay: Toxicity in ICR mouse xenografted with mouse S180 cells assessed as effect on liver weight at 2 umol/kg; format: organism-based, CCRF S-180; conditions: in vivo
[11] = tested on: HepG2; assay: Antiproliferative activity against human HepG2 cells after 48 hrs by MTT assay; format: functional, cell-based; conditions: HepG2, 48 h
[12] = tested on: CCRF S-180; assay: Antiproliferative activity against mouse S180 cells after 48 hrs by MTT assay; format: functional, cell-based; conditions: CCRF S-180, 48 h
[13] = tested on: Mus musculus; assay: Toxicity in ICR mouse xenografted with mouse S180 cells assessed as effect on kidney weight at 2 umol/kg; format: organism-based, CCRF S-180; conditions: in vivo
[14] = tested on: Mus musculus; assay: Acute toxicity in ICR mouse assessed as apparent changes in any organ at 500 mg/kg, ip administered qd for 7 days; format: organism-based; set-up: dose 500 mg/kg, route intraperitoneal; conditions: in vivo, 168 h
[15] = tested on: Mus musculus; assay: Toxicity in ICR mouse xenografted with mouse S180 cells assessed as effect on brain weight at 8.9 umol/kg; format: organism-based, CCRF S-180; conditions: in vivo
Procedure, shortened: (§2)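 S180-bearing male ICR mice (10–12 weeks; 1×10^7 cells s.c. right oxter; 12 per group), daily i.p. 8.9 µmol/kg for seven days starting 24 h after implantation; NS, cytarabine and doxorubicin controls; liver, brain, kidney weights, spleen index and body-weight gain recorded.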

[16] = tested on: Mus musculus; assay: Acute toxicity in ICR mouse assessed as supination at 500 mg/kg, ip administered qd for 7 days; format: organism-based; set-up: dose 500 mg/kg, route intraperitoneal; conditions: in vivo, 168 h
[17] = tested on: Mus musculus; assay: Acute toxicity in ICR mouse assessed as tremors at 500 mg/kg, ip administered qd for 7 days; format: organism-based; set-up: dose 500 mg/kg, route intraperitoneal; conditions: in vivo, 168 h
[18] = Acute toxicity in ip dosed ICR mouse assessed as lethal dose; format: organism-based; conditions: in vivo
Procedure, shortened: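 Male ICR mice, 24 weeks old, got a single i.p. injection of 500 mg/kg in 0.2 ml NS (normal saline). They were watched for 7 days for neurotoxic behaviour (tremor, twitch, jumping, tetanus, supination) and for death.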

[19] = tested on: Mus musculus; assay: Toxicity in ICR mouse xenografted with mouse S180 cells assessed as increase in spleen index at 8.9 umol/kg; format: organism-based, CCRF S-180; conditions: in vivo; procedure, shortened: as §2
[20] = tested on: Mus musculus; assay: Toxicity in ICR mouse xenografted with mouse S180 cells assessed as effect on liver weight at 8.9 umol/kg; format: organism-based, CCRF S-180; conditions: in vivo; procedure, shortened: as §2
[21] = tested on: Mus musculus; assay: Toxicity in ICR mouse xenografted with mouse S180 cells assessed as increase in body weight at 8.9 umol/kg; format: organism-based, CCRF S-180; conditions: in vivo; procedure, shortened: as §2
[22] = tested on: Mus musculus; assay: Acute toxicity in ICR mouse assessed as mortality at 500 mg/kg, ip administered qd for 7 days; format: organism-based; set-up: dose 500 mg/kg, route intraperitoneal; conditions: in vivo, 168 h
[23] = tested on: Mus musculus; assay: Acute toxicity in ICR mouse assessed as jumping at 500 mg/kg, ip administered qd for 7 days; format: organism-based; set-up: dose 500 mg/kg, route intraperitoneal; conditions: in vivo, 168 h
[24] = tested on: Mus musculus; assay: Acute toxicity in ICR mouse assessed as tetanus at 500 mg/kg, ip administered qd for 7 days; format: organism-based; set-up: dose 500 mg/kg, route intraperitoneal; conditions: in vivo, 168 h
[25] = tested on: Mus musculus; assay: Toxicity in ICR mouse xenografted with mouse S180 cells assessed as effect on kidney weight at 8.9 umol/kg; format: organism-based, CCRF S-180; conditions: in vivo; procedure, shortened: as §2
[26] = tested on: Mus musculus; assay: Acute toxicity in ICR mouse assessed as twitch at 500 mg/kg, ip administered qd for 7 days; format: organism-based; set-up: dose 500 mg/kg, route intraperitoneal; conditions: in vivo, 168 h

Row | Compound | IC50 [1] [µM] | inhibition in vivo at 8.9 µmol/kg [4] [%] | IC50 [6] [µM] | IC50 [9] [µM] | IC50 [11] [µM] | IC50 [12] [µM] | Activity [14] | Activity [15] [g] | Activity [16] | Activity [17] | LD50 [18] [mg/kg] | Activity [19] | Activity [20] [g] | Activity [21] [g] | Activity [22] | Activity [23] | Activity [24] | Activity [25] [g] | Activity [26] | other results
1 | Nc1ccn([C@@H]2O[C@H](CO)[C@@H](O)[C@@H]2O)c(=O)n1 [CYTARABINE] | 26 | 31.9 | 30.6 | 24.3 | 26.2 | 25.4 |  |  |  |  |  |  |  |  |  |  |  |  |  | Activity [2]: 0.29 g; inhibition in vivo at 0.089 µmol/kg [3]: 7.86%; inhibition in vivo at 0.89 µmol/kg [5]: 20.6%; Activity [7]: 7.5; Activity [8]: 7.12 g; Activity [10]: 1.62 g; Activity [13]: 0.16 g
2 | N[C@@H](Cc1c[nH]c2ccccc12)C(=O)N[C@@H](Cc1c[nH]c2ccccc12)C(=O)N[C@@H](CO)C(=O)OCc1ccccc1 (H-Trp-Trp-Ser-OBn) | 46.3 | 18.1 | 54.3 | 41.6 | 46.6 | 41.2 | Non-toxic | 0.28 | Non-toxic | Non-toxic | > 500 | 7.59 | 1.73 | 9.95 | Non-toxic | Non-toxic | Non-toxic | 0.16 | Non-toxic | 
3 | N[C@@H](Cc1c[nH]c2ccccc12)C(=O)N[C@@H](Cc1c[nH]c2ccccc12)C(=O)N[C@@H](Cc1ccc(O)cc1)C(=O)OCc1ccccc1 (H-Trp-Trp-Tyr-OBn) | 39.6 | 20.2 | 36 | 45.7 | 43.2 | 36 | Non-toxic | 0.27 | Non-toxic | Non-toxic | > 500 | 7.5 | 1.78 | 9.76 | Non-toxic | Non-toxic | Non-toxic | 0.16 | Non-toxic | 
4 | N[C@@H](Cc1c[nH]c2ccccc12)C(=O)N[C@@H](Cc1c[nH]c2ccccc12)C(=O)N1CCC[C@H]1C(=O)OCc1ccccc1 (H-Trp-Trp-Pro-OBn) | 15.5 | 58 | 17.2 | 12.9 | 14.7 | 12.5 | Non-toxic | 0.27 | Non-toxic | Non-toxic | > 500 | 8.01 | 1.81 | 10.24 | Non-toxic | Non-toxic | Non-toxic | 0.15 | Non-toxic | 
